Source: ChEMBL document CHEMBL1155452, “Oncocin (VDKPPYLPRPRPPRRIYNR-NH2): a novel antibacterial peptide optimized against gram-negative human pathogens” (J Med Chem, 2010)
Where a SMILES comes first, the peptide text is derived from it. [ ]: non-standard residue; d: D form. Orn = NCCC[C@H](N)C(=O)O

How the values were obtained:
Escherichia coli [1] = assay: Antimicrobial activity against Escherichia coli 70419002 after 20 hrs by broth microdilution method; type: functional; conditions: Escherichia coli, 70419002, 20 h
Method in brief: (§1)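 Pathogens grown overnight on Columbia agar. Colonies suspended in 0.9% saline to OD 0.1, diluted 1:300 in 1% TSB, final (1-2) × 10^5 cfu/well. Peptides 2-fold serially diluted in 1% TSB from 128 to typically 0.5 μg/mL. Incubation at 37 °C; A595 read after 20 ± 2 h. MIC is the lowest concentration with absorbance not above medium only. Triplicate.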

Escherichia coli [2] = assay: Antimicrobial activity against Escherichia coli 70502001 after 20 hrs by broth microdilution method; type: functional; conditions: Escherichia coli, 70502001, 20 h; method in brief: as §1
Escherichia coli [3] = assay: Antimicrobial activity against Escherichia coli Neumann after 20 hrs by broth microdilution method; type: functional; method in brief: as §1
Escherichia coli [4] = assay: Antimicrobial activity against Escherichia coli 205024 after 20 hrs by broth microdilution method; type: functional; conditions: Escherichia coli, 205024, 20 h; method in brief: as §1
Escherichia coli [5] = assay: Antimicrobial activity against Escherichia coli 455/7 after 20 hrs by broth microdilution method; type: functional; conditions: 455/7, 20 h; method in brief: as §1
Escherichia coli [6] = assay: Antimicrobial activity against Escherichia coli 8474 after 20 hrs by broth microdilution method; type: functional; conditions: Escherichia coli, 8474, 20 h; method in brief: as §1
Klebsiella pneumoniae [7] = assay: Antimicrobial activity against Klebsiella pneumoniae DSM 681 after 20 hrs by broth microdilution method; type: functional; conditions: DSM 681, 20 h; method in brief: as §1
Escherichia coli [8] = assay: Antibacterial activity against Escherichia coli BL21 AI after 20 hrs by broth microdilution assay; type: functional
Method in brief: (§2)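 Nutrient-broth overnight cultures diluted in 1% TSB; E. coli BL21AI 7.5 × 10^5 cells/well, M. luteus ATCC 10240 2 × 10^6 cells/well. Peptides serially 2-fold diluted in 1% TSB from 128 to typically 0.5 μg/mL. Incubation at 37 °C; A595 read after 20 ± 2 h. MIC is the lowest concentration with absorbance not above medium only. Triplicate.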

Micrococcus luteus = assay: Antibacterial activity against Micrococcus luteus ATCC 10240 after 20 hrs by broth microdilution assay; type: functional; conditions: ATCC 10240, 20 h; method in brief: as §2
Klebsiella pneumoniae [9] = assay: Antimicrobial activity against Klebsiella pneumoniae 63 after 20 hrs by broth microdilution method; type: functional; conditions: Klebsiella pneumoniae, 63, 20 h
Method in brief: (§3)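 Pathogenic strains grown overnight on Columbia agar, colonies suspended in 0.9% saline to OD 0.1, diluted 1:300 in 1% TSB; final (1-2) × 10^5 cfu/well. Peptides 2-fold serially diluted in 1% TSB from 128 μg/mL, typically to 0.5 μg/mL. Incubated 37 °C, absorbance at 595 nm after 20 ± 2 h, in triplicate; MIC = lowest concentration with absorbance not exceeding medium only.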

Klebsiella pneumoniae [10] = assay: Antimicrobial activity against Klebsiella pneumoniae 8085 after 20 hrs by broth microdilution method; type: functional; conditions: Klebsiella pneumoniae, 8085, 20 h; method in brief: as §1
Klebsiella pneumoniae [11] = assay: Antimicrobial activity against Klebsiella pneumoniae ATCC 12657 after 20 hrs by broth microdilution method; type: functional; conditions: ATCC 12657, 20 h; method in brief: as §1
Klebsiella pneumoniae [12] = assay: Antimicrobial activity against Klebsiella pneumoniae ATCC 27799 after 20 hrs by broth microdilution method; type: functional; conditions: ATCC 27799, 20 h; method in brief: as §3
Acinetobacter baumannii [13] = assay: Antimicrobial activity against Acinetobacter baumannii ICB 14067 after 20 hrs by broth microdilution method; type: functional; conditions: ICB 14067, 20 h; method in brief: as §1
Acinetobacter baumannii [14] = assay: Antimicrobial activity against Acinetobacter baumannii ICB 14072 after 20 hrs by broth microdilution method; type: functional; conditions: ICB 14072, 20 h; method in brief: as §1
Acinetobacter baumannii [15] = assay: Antimicrobial activity against Acinetobacter baumannii ICB 14073 after 20 hrs by broth microdilution method; type: functional; conditions: ICB 14073, 20 h; method in brief: as §1
Acinetobacter baumannii [16] = assay: Antimicrobial activity against Acinetobacter baumannii ICB 9250 after 20 hrs by broth microdilution method; type: functional; conditions: ICB 9250, 20 h; method in brief: as §1
Acinetobacter baumannii [17] = assay: Antimicrobial activity against Acinetobacter baumannii M17 after 20 hrs by broth microdilution method; type: functional; conditions: M17, 20 h; method in brief: as §1
Enterobacter cloacae [18] = assay: Antimicrobial activity against Enterobacter cloacae 34654 after 20 hrs by broth microdilution method; type: functional; conditions: Enterobacter cloacae, 34654, 20 h; method in brief: as §1
Enterobacter cloacae [19] = assay: Antimicrobial activity against Enterobacter cloacae Ha088 after 20 hrs by broth microdilution method; type: functional; conditions: Ha088, 20 h; method in brief: as §1
Enterobacter cloacae [20] = assay: Antimicrobial activity against Enterobacter cloacae Ha089 after 20 hrs by broth microdilution method; type: functional; conditions: Ha089, 20 h; method in brief: as §1
Enterobacter cloacae [21] = assay: Antimicrobial activity against Enterobacter cloacae Ha185 after 20 hrs by broth microdilution method; type: functional; conditions: Ha185, 20 h; method in brief: as §3
Klebsiella pneumoniae [22] = assay: Antimicrobial activity against Klebsiella pneumoniae 57 USA after 20 hrs by broth microdilution method; type: functional; method in brief: as §1
[23] = Stability in 100% mouse serum assessed as half life at 75 ug/ml by MALDI-TOF-MS analysis; type: ADME, cell-free
Method in brief: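 Peptide at 75 μg/mL final in pooled mouse serum (undiluted or 25% v:v aqueous), 37 °C. Triplicate aliquots taken at 0, 30, 60, 120 and 240 min and precipitated with 3% TCA on ice for 10 min. Supernatant neutralized with NaOH and analysed by RP-HPLC on C18 with TFA-containing gradient. Amounts expressed relative to 0 min; metabolites identified by MALDI-TOF-MS.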

HeLa = assay: Cytotoxicity against human HeLa cells at 600 ug/ml after 24 hrs by MTT assay; type: cell-based
Method in brief: (§4)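 HeLa (1.5 × 10^4/well, seeded overnight) or SH-SY5Y (2 × 10^4/well, differentiated 5 days with 10 μM trans-retinoic acid) in DMEM/Ham's F-12 with 5% or 15% FBS. Peptide added at 600 μg/mL for 24 h at 37 °C, 5% CO2. MTT 0.5 mg/mL for 4 h, then SDS/HCl for 16 h; A590 read against 650 nm. Normalized to PBS (100%); DMSO 12% as positive control.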

SH-SY5Y = assay: Cytotoxicity against human SH-SY5Y cells at 600 ug/ml after 24 hrs by MTT assay; type: cell-based; method in brief: as §4
Enterobacter cloacae [24] = assay: Antimicrobial activity against Enterobacter cloacae Ha89 after 20 hrs by broth microdilution method; type: functional; conditions: Ha89, 20 h; method in brief: as §1
Proteus vulgaris [25] = assay: Antimicrobial activity against Proteus vulgaris ICB 9081 after 20 hrs by broth microdilution method; type: functional; conditions: ICB 9081, 20 h; method in brief: as §1
Proteus vulgaris [26] = assay: Antimicrobial activity against Proteus vulgaris ICB 9095 after 20 hrs by broth microdilution method; type: functional; conditions: ICB 9095, 20 h; method in brief: as §1
Stenotrophomonas [27] = assay: Antimicrobial activity against Stenotrophomonas ICB 308054 after 20 hrs by broth microdilution method; type: functional; conditions: ICB 308054, 20 h; method in brief: as §1
Stenotrophomonas [28] = assay: Antimicrobial activity against Stenotrophomonas ICB 7569 after 20 hrs by broth microdilution method; type: functional; conditions: ICB 7569, 20 h; method in brief: as §1
Escherichia coli [29] = assay: Antimicrobial activity against Escherichia coli 70430001 after 20 hrs by broth microdilution method; type: functional; conditions: Escherichia coli, 70430001, 20 h; method in brief: as §1
Escherichia coli [30] = assay: Antimicrobial activity against Escherichia coli 70329001 after 20 hrs by broth microdilution method; type: functional; conditions: Escherichia coli, 70329001, 20 h; method in brief: as §1
Pseudomonas aeruginosa [31] = assay: Antimicrobial activity against Pseudomonas aeruginosa 70108001 after 20 hrs by broth microdilution method; type: functional; conditions: Pseudomonas aeruginosa, 70108001, 20 h; method in brief: as §3
Pseudomonas aeruginosa [32] = assay: Antimicrobial activity against Pseudomonas aeruginosa 61118003 after 20 hrs by broth microdilution method; type: functional; conditions: Pseudomonas aeruginosa, 61118003, 20 h; method in brief: as §3
Pseudomonas aeruginosa [33] = assay: Antimicrobial activity against Pseudomonas aeruginosa 60909001 after 20 hrs by broth microdilution method; type: functional; conditions: Pseudomonas aeruginosa, 60909001, 20 h; method in brief: as §3
Pseudomonas aeruginosa [34] = assay: Antimicrobial activity against Pseudomonas aeruginosa 60811001 after 20 hrs by broth microdilution method; type: functional; conditions: Pseudomonas aeruginosa, 60811001, 20 h; method in brief: as §3
Pseudomonas aeruginosa [35] = assay: Antimicrobial activity against Pseudomonas aeruginosa PAO1 after 20 hrs by broth microdilution method; type: functional; conditions: PAO1, 20 h; method in brief: as §3
Pseudomonas aeruginosa [36] = assay: Antimicrobial activity against Pseudomonas aeruginosa ATCC 27853 after 20 hrs by broth microdilution method; type: functional; conditions: ATCC 27853, 20 h; method in brief: as §3
Pseudomonas aeruginosa [37] = assay: Antimicrobial activity against Pseudomonas aeruginosa Walter after 20 hrs by broth microdilution method; type: functional; method in brief: as §3
Pseudomonas aeruginosa [38] = assay: Antimicrobial activity against Pseudomonas aeruginosa DSM 3227 after 20 hrs by broth microdilution method; type: functional; conditions: DSM 3227, 20 h; method in brief: as §3
Stenotrophomonas [39] = assay: Antimicrobial activity against Stenotrophomonas ICB 7789 after 20 hrs by broth microdilution method; type: functional; conditions: ICB 7789, 20 h; method in brief: as §1

CC[C@H](C)[C@H](NC(=O)[C@H](CCCN)NC(=O)[C@H](CCCNC(=N)N)NC(=O)[C@@H]1CCCN1C(=O)[C@@H]1CCCN1C(=O)[C@H](CCCNC(=N)N)NC(=O)[C@@H]1CCCN1C(=O)[C@H](CCCNC(=N)N)NC(=O)[C@@H]1CCCN1C(=O)[C@H](CC(C)C)NC(=O)[C@H](Cc1ccc(O)cc1)NC(=O)[C@@H]1CCCN1C(=O)[C@@H]1CCCN1C(=O)[C@H](CCCCN)NC(=O)[C@H](CC(=O)O)NC(=O)[C@@H](N)C(C)C)C(=O)N[C@@H](Cc1ccc(O)cc1)C(=O)N[C@@H](CC(N)=O)C(=O)N[C@@H](CCCN)C(N)=O (H-VDKPPYLPRPRPPR[Orn]IYN[Orn]-NH2)
16 µg/mL: MIC (Stenotrophomonas [28])
32 µg/mL: MIC (Stenotrophomonas [27]) | MIC (Stenotrophomonas [39])
2 µg/mL: MIC (Escherichia coli [1]) | MIC (Klebsiella pneumoniae [9]) | MIC (Pseudomonas aeruginosa [31]) | MIC (Pseudomonas aeruginosa [34]) | MIC (Pseudomonas aeruginosa [35]) | MIC (Pseudomonas aeruginosa [36])
0.5 µg/mL: MIC (Escherichia coli [3]) | MIC (Escherichia coli [5]) | MIC (Escherichia coli [6]) | MIC (Klebsiella pneumoniae [7]) | MIC (Klebsiella pneumoniae [10]) | MIC (Klebsiella pneumoniae [11]) | MIC (Acinetobacter baumannii [16]) | MIC (Enterobacter cloacae [18]) | MIC (Enterobacter cloacae [21]) | MIC (Klebsiella pneumoniae [22]) | MIC (Escherichia coli [29])
0.25 µg/mL: MIC (Enterobacter cloacae [19]) | MIC (Enterobacter cloacae [20]) | MIC (Enterobacter cloacae [24])
8 µg/mL: MIC (Escherichia coli [8]) | MIC (Micrococcus luteus) | MIC (Proteus vulgaris [25])
180 min: half-life at 75 ug/ml [23]
Non-toxic: Activity (HeLa) | Activity (SH-SY5Y)
1 µg/mL: MIC (Escherichia coli [2]) | MIC (Escherichia coli [4]) | MIC (Klebsiella pneumoniae [12]) | MIC (Acinetobacter baumannii [13]) | MIC (Acinetobacter baumannii [14]) | MIC (Acinetobacter baumannii [15]) | MIC (Acinetobacter baumannii [17]) | MIC (Escherichia coli [30]) | MIC (Pseudomonas aeruginosa [32]) | MIC (Pseudomonas aeruginosa [33])
4 µg/mL: MIC (Proteus vulgaris [26]) | MIC (Pseudomonas aeruginosa [37]) | MIC (Pseudomonas aeruginosa [38])
